Bioassay records deposited in PubChem by several laboratories.
Rows were chosen to be rich in hits. Some 3.4% of all compounds tested hit in one or more screens of this group.
LANA-H2B inh: blocks KSHV LANA binding to histone H2A/H2B | cell-free LANA-H2A/H2B peptide, fluorescence polarization | inhibition, % (test concentration not listed) | 0.6% of 320,000 active | AID 2629; in the data active means inhibition mostly above about 10%, no sharp cut-off; inactive means mostly below about 6.7%
Target sequence (Q9QR71 whole entry, looked up): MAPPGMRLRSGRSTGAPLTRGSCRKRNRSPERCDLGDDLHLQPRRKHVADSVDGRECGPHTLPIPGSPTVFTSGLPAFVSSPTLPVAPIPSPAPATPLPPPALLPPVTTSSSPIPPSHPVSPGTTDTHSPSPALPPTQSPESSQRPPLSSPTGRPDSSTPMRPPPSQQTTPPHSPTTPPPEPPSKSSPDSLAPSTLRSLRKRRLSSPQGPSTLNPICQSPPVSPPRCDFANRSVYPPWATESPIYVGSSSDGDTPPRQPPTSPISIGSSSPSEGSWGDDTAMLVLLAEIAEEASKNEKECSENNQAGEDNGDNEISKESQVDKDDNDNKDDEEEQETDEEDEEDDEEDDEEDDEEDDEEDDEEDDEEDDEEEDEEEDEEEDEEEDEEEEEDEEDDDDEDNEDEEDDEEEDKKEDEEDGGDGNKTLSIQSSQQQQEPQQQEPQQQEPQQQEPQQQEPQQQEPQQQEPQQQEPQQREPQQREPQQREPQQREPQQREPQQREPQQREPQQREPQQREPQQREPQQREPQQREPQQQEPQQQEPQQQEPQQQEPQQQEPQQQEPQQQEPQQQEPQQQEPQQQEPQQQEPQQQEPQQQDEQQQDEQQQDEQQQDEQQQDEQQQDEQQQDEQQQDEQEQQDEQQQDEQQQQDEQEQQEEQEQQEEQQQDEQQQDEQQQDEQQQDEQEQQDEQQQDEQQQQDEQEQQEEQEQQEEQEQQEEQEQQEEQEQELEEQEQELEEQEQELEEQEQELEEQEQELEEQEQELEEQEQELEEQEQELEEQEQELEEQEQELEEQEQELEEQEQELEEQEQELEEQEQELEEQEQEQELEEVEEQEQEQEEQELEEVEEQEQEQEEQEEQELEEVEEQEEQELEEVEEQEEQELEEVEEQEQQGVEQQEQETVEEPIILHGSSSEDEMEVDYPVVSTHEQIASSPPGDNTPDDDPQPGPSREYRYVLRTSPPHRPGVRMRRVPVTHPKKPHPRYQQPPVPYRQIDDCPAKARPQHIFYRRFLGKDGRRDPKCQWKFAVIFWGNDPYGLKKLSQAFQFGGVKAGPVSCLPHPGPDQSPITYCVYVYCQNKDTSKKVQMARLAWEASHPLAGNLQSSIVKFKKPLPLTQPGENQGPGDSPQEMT
TRPML3 agonist: agonists of human TRPML3 channel. Q8TDD5. HEK293 TRPML3-YFP, Fluo-8 calcium fluorescence; 100% = the carbachol control signal. activation, % at 3 µM. 0.29% of 220,000 active. AID 1448;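 active means activation above its plate's cutoff, the mean activation of the plate's test wells plus 3 SD, cut at about 12% in these data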;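 further: 0% = DMSO only wells and 100% = carbachol wells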
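Test system: HEK293 cells stably carrying human TRPML3-YFP; Doses: single dose, 3 µM final nominal compound, 0.3% DMSO final; Schedule: dye loading 1 h 37 °C then 30 min ambient, 125 s read; Technique: Fluo-8 calcium fluorescence; Benchmarks: high control carbachol 87 µM, low control DMSO.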
TAAR1 antagonist: human TAAR1 antagonism. Q96RJ0. CHO RD-HGA16 TAAR1, Fluo-8 calcium fluorescence, antagonist. inhibition, % at 3 µM. 1.5% of 360,000 active. AID 624466;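 active means inhibition above a per-plate cutoff, the mean inhibition of test compounds on that plate plus 3 SD, cut at about 49% in these data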;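 further: 0% = DMSO plus EC80 beta-PEA response and 100% = DMSO alone without agonist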
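Material: RD-HGA16 CHO cells with stable hTAAR1 and Gα16; Dosing: single nominal final test compound concentration of 3 µM; Schedule: seeding 17-24 h prior, 75-min 37 °C, 30-min RT dye loading; Detection: kinetic Fluo-8 calcium fluorescence measurement; Measure: % inhibition from peak post-agonist over basal fluorescence ratio; Benchmarks: vehicle and agonist controls.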
TAAR1 agonist: human TAAR1 agonism. activation, % at 3 µM. Q96RJ0. AID 624467. CHO RD-HGA16 TAAR1, Fluo-8 calcium fluorescence; vehicle wells 0%, saturating PEA agonist 100%. 0.99% of 360,000 active;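 active means activation above the mean activation of all test compounds in the run plus 3 SD, cut at about 38% in these data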
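Benchmarks: low control DMSO, high control PEA (EC100); System: CHO RD-HGA16 cells carrying human TAAR1 plus Gα16; Detection: Fluo-8 fluorescence, 5 s baseline then 140 s kinetic read; Schedule: 17-24 h plating, Fluo-8 75 min 37 °C, 30 min RT; Read-out basis: % activation from peak over basal fluorescence ratio, DMSO-to-PEA scaled.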
TRPN1 ag: agonists of zebrafish TRPN1 channel; HEK293 zebrafish TRPN1-YFP, Fluo-8 calcium fluorescence; 100% = response to 87 µM carbachol; 0.18% of 220,000 active; AID 1424; activation, % at 3 µM;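 active means activation above its plate's cutoff, the mean activation of test wells on that plate plus 3 SD, cut at about 19% in these data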;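 further: 0% = DMSO alone and 100% = 87 µM carbachol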
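Material – zebrafish TRPN1-YFP in HEK293 cells · Doses – 3 µM single point · Schedule – dye 1 h 37 °C plus 30 min RT · Signal – Fluo-8 calcium fluorescence, excitation 470-495 nm, emission 515-575 nm · Read-out – % activation versus carbachol response · Control set – carbachol high, DMSO low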
GPR7 antag: blocks human GPR7 receptor signaling. GPR7-expressing cells, fluorescence antagonist assay. inhibition, % at 4.4 µM. 1.1% of 290,000 active. AID 1861; in the data active means inhibition above about 16%, passing the limit was not always enough;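 further: cells stimulated with the agonist NPW; 0% = agonist with vehicle and 100% = vehicle without agonist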
TAAR1 nonsel count: counter-screen for TAAR1 antagonists: nonselective antagonists. inhibition, % at 3 µM. counterscreen cell line, calcium fluorescence, antagonist mode. 77% of 2,400 active. AID 651780. shares compounds with TAAR1 antagonist; in the data active means inhibition above about 22%;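 further: CHO-Ga16 host cells stimulated with ATP at an EC80 level; 0% = agonist EC80 plus vehicle and 100% = vehicle without agonist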
TAAR1 ant conf: confirmation of human TAAR1 antagonists; shares compounds with TAAR1 antagonist; TAAR1-expressing cells, fluorescence antagonist read-out; inhibition, % at 3 µM; 40% of 2,400 active; in the data active means inhibition above about 49%;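 further: CHO-Ga16 host cells challenged with agonist PEA near its EC80; 0% = agonist at EC80 plus vehicle and 100% = vehicle with no agonist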
Ga16 ag counter: nonselective Ga16 agonist in TAAR1 antagonist counter-screen; 18% of 2,400 active; Ga16-expressing cells, calcium fluorescence, agonist counterscreen; shares compounds with TAAR1 antagonist; activation, % at 3 µM; in the data active means activation above about 12%;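 further: 0% = vehicle wells and 100% = saturating stimulus response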
TAAR1 ag count: activates human TAAR1 in antagonist counter-screen | shares compounds with TAAR1 antagonist | hTAAR1 cell line, fluorescence activation, agonist mode | activation, % at 3 µM | 2% of 2,400 active; in the data active means activation above about 37%;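 further: CHO cells stably expressing TAAR1 with calcium dye readout; 0% = DMSO vehicle and 100% = full agonist response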
Starred values were filed as active, the others as inactive; nt = not tested or not shown.

SMILES | LANA-H2B inh | TRPML3 agonist | TAAR1 antagonist | TAAR1 agonist | TRPN1 ag | GPR7 antag | TAAR1 nonsel count | TAAR1 ant conf | Ga16 ag counter | TAAR1 ag count
Cc1cccc(C(C)C)c1NC(=O)Cc1ccc(S(=O)(=O)N2CCOCC2)s1 | -1 | nt | -20 | 3 | nt | nt | nt | nt | nt | nt
COc1ccc(N2CCN(C(=S)Nc3ccccc3)CC2)cc1 | 4 | nt | -1 | 1 | nt | -11 | nt | nt | nt | nt
COc1ccc(N(C)S(=O)(=O)c2cccc(C(=O)Nc3cccc(C(=O)NC4CC4)c3)c2)cc1 | 7 | nt | 61* | 9 | nt | nt | 21 | 40 | 11 | 8
COC(=O)[C@]12C[C@H](CC(=O)N3CCN(C(=O)c4ccco4)CC3)C(=O)N(CCC3=CCCCC3)C1=C[C@H](C(C)(C)C)O[C@@H]2C | nt | nt | -19 | -2 | nt | nt | nt | nt | nt | nt
N#Cc1ccsc1NC(=O)CN1CCN(c2ccc(O)cc2)CC1 | 0 | 1 | -1 | 1 | 0 | -3 | nt | nt | nt | nt
Cc1cccc2sc(NNC(=O)c3cc(-c4cccs4)nc4ccccc34)nc12 | 0 | 1 | 68* | 16 | 0 | -5 | 51* | 54* | 15* | 11
COc1ccccc1OCCn1cc(C(=O)c2ccco2)c2ccccc21 | 0 | -2 | 45 | 10 | -1 | 9 | nt | nt | nt | nt
Cc1cccc(-c2cc(C(=O)Nc3cccnc3)c3ccccc3n2)c1 | -1 | nt | 58* | 1 | nt | -19 | 17 | 28 | 5 | 3
CC(C)[C@@H](C)/C=C/[C@@H](C)[C@H]1CC[C@@H]2[C@]1(C)CCC1[C@]23C=C[C@]2(C[C@@H](O)CC[C@]12C)N(c1ccc(F)cn1)O3 (some centres undefined) | nt | nt | -11 | 0 | nt | nt | nt | nt | nt | nt
Cc1cccc(C)c1NC(=O)CN(C)C(=O)C1CC(=O)N(c2cccc3ccccc23)C1 (centres undefined) | nt | nt | -11 | 3 | nt | nt | nt | nt | nt | nt
Cc1cccc(N2CCN(C(=O)c3[nH]c(C(F)(F)F)nc3-c3ccccc3)CC2)c1C | nt | nt | -5 | 8 | nt | nt | nt | nt | nt | nt
Cc1cc(-c2ccc(S(=O)(=O)N(C)Cc3ccccc3)cc2)on1 | -6 | nt | 65* | 9 | nt | 1 | 26* | 51* | 10 | 17
OCC1(CCOc2ccccc2)CCN(Cc2ccccc2C(F)(F)F)CC1 | 3 | nt | -9 | 0 | nt | -9 | nt | nt | nt | nt
CCN1CCN(c2ccc(S(=O)(=O)N3CCOCC3)cc2NC(=O)c2cc(Cl)nc3ccccc23)CC1 | -6 | nt | -34 | 3 | nt | nt | nt | nt | nt | nt
COc1ccc(NC(=O)CN(C)C(=O)c2cc(-c3ccc(Cl)cc3)nc3ccccc23)cc1 | -7 | nt | 67* | 8 | nt | nt | 30* | 42 | 9 | 6
COc1cc(OC)cc(C(=O)Nc2cccc(NC(=O)c3cc(OC)cc(OC)c3)n2)c1 | 5 | nt | 75* | 14 | nt | nt | 27* | 49* | 8 | 5
COc1ccc(/C=N/NC(=O)c2nc(-c3ccccc3)cc(-c3ccccc3)n2)cc1OC | -3 | 0 | 51* | 21 | 1 | 0 | 26* | 44 | 7 | 9
COc1ccc(-n2cc(-c3ccccc3)c3c(N4CCOCC4)ncnc32)cc1 | -4 | 0 | 69* | 5 | 3 | -25 | 24* | 47 | 8 | 16
Cc1cccc(/C=C/C(=O)c2cc(Br)ccc(=O)c2O)c1 | 1 | 1 | 51* | 35 | 0 | -1 | 36* | 27 | 14* | 17
Cc1c(C(=O)N(Cc2ccccc2)C(C)C)oc2ccc(S(=O)(=O)N3CCOCC3)cc12 | 3 | nt | 80* | 11 | nt | 13 | 33* | 61* | 13* | 11
